Bioassay records (PubChem BioAssay)
ATG4B inh: blocks human ATG4B protease cleavage of LC3 substrate; Q9Y4P1; inhibition, % at 8.33 µM; actives 0.51% (n = 340,000); ATG4B cleavage of LC3-PLA2, NBD-HPC fluorescence, 1 h; in the data active = inhibition above about 40%
MC4R antagonist: antagonists of human melanocortin 4 receptor (MC4R); inhibition, % at 6.5 µM; AID 540295; P32245; MC4R-expressing cells, MTII-stimulated cAMP, LANCE TR-FRET; actives 0.48% (n = 360,000);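 active = inhibition above its plate's cutoff, the mean of tested wells on that plate plus 3 SD, cut at about 29% in these data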;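 note: 0% = Melanotan II alone and 100% = Melanotan II plus saturating MCL0020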
Target sequence (P32245 whole entry, looked up): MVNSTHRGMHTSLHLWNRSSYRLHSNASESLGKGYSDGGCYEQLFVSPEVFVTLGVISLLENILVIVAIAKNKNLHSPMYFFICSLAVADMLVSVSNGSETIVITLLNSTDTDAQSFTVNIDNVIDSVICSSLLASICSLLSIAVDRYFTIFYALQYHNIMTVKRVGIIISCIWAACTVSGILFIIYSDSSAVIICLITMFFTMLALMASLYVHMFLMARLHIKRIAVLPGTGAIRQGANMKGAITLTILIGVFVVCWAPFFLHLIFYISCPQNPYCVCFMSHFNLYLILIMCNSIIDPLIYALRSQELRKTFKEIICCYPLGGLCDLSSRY
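System: U2OS-MC4R stable cell line; Technique: Eu-cAMP/anti-cAMP TR-FRET, emission 671 nm; Repeats: single well per compound; Also added: Melanotan II; Dosing: one concentration, 6.5 µM nominal; Schedule: 30-min compound, 1-h challenge, 1-h detection, room temperature.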
SMARCA2 act: SMARCA2 function activation, primary screen | MG213 cells, MMTV-luciferase reporter, dexamethasone, overnight | activation, % at 9.1 µM | AID 652017 | actives 1% (n = 370,000); in the data active = activation above about 7.8%;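 note: 0% = vehicle wells and 100% = reference activator wells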
MPTP inh: inhibitors of mitochondrial permeability transition pore; isolated mouse mitochondria, Ca2+ swelling absorbance, 30 min; inhibition, % at 10 µM; actives 1.4% (n = 360,000); AID 602449;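 active = inhibition of 50% or more, scaled per plate between neutral and stimulator controls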;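 note: 0% = DMSO wells given calcium and 100% = 1 mM EGTA wells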
MC4R barr agon: human MC4R agonism via beta-arrestin; P32245; U2OS MC4R beta-arrestin complementation, luminescence; percent of melanotan II response, DMSO zero; activation, % at 8.9 µM; actives 0.98% (n = 360,000); AID 540308;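 active = activation above a per-plate cutoff, the mean activation of sample wells on that plate plus 3 SD, cut at about 8% in these data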
MPTP counter: mitochondrial membrane potential, counter-screen; isolated mitochondria, Rhodamine 123 fluorescence; shares compounds with MPTP inh; AID 624504; inhibition, % at 10 µM; actives 78% (n = 5,000); in the data active = inhibition above about 22%;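 note: 0% = DMSO vehicle and 100% = positive control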
MPTP swell DR: dose response confirmation of mitochondrial permeability transition pore inhibitors | shares compounds with MPTP inh | isolated mitochondria swelling, absorbance | IC50, µM | actives 58% (n = 780) | AID 651561; in the data active = IC50 below about 20 µM
MPTP counter DR: MPTP inhibitor counter-screen activity, dose response; isolated mitochondria counterscreen, fluorescence read-out; shares compounds with MPTP inh; AID 651564; IC50, µM; actives 49% (n = 780); in the data active = IC50 below about 80 µM
* hit, by the source's call; i = inactive; x = not tested or not shown. In the library only some 4.1% were active in any assay of this set; here they are far more common.

SMILES | ATG4B inh | MC4R antagonist | SMARCA2 act | MPTP inh | MC4R barr agon | MPTP counter | others
COC(=O)c1ccsc1NC(=O)CN1CCN(Cc2ccc3c(c2)OCO3)CC1 | 10 | 1 | -2 | -2 | 0 | x
COc1ccc2sc(N(CCCN(C)C)C(=O)c3ccc(S(=O)(=O)N4CCCC4)cc3)nc2c1 | 1 | 1 | -2 | 15 | 2 | x
N#Cc1c(NC(=S)NC(=O)c2ccccc2)sc2c1CCCC2 | -8 | 5 | -1 | 86* | 1 | 15 | MPTP swell DR=i;MPTP counter DR=6.7*
O=C(OCc1cn(Cc2cccc(F)c2)nn1)N1CCCCC1 | x | x | -1 | x | x | x
CCCSc1nsc(NC(=O)Nc2ccc(F)cc2F)n1 | -3 | -1 | -2 | 97* | -1 | 85*
O=[N+]([O-])c1cc2c(ccc3occc32)o1 | x | x | 2 | x | x | x
COc1ccc(-c2cc(-c3nnc(SCC(=O)Nc4ccc(OCc5ccccc5)cc4)n3N)[nH]n2)cc1 | x | x | -2 | x | x | x
Cc1cccc(Cn2cc(COC(=O)NCCc3ccccc3)nn2)c1 | x | x | 0 | x | x | x
O=C(N/N=C/c1cc([N+](=O)[O-])ccc1O)NC12CC3CC(CC(C3)C1)C2 | -7 | 1 | -5 | 74* | -1 | 44*
COc1ccccc1NS(=O)(=O)c1cc(NC(=O)c2ccc(Cl)nc2)ccc1Cl | -13 | 16 | -8 | 56* | -2 | 72*
COc1cc(-c2nnc(SCC(=O)NN=Cc3c[nH]c4ccccc34)n2-c2ccccc2)cc(OC)c1OC | x | x | -2 | x | x | x
O=C(CCCCCCN1C(=O)c2ccccc2C1=O)Nc1nccs1 | -7 | 8 | -4 | 66* | 0 | -1 | MPTP swell DR=>100;MPTP counter DR=>80
CN(Cc1cccnc1)C(=O)c1cc(COc2ccc3c(c2)CCCC3)on1 | -6 | 18 | -1 | 67* | 0 | 85*
CCc1nnc(NC(=O)CSc2nc3cccnc3n2C2CCCCC2)s1 | 2 | 8 | -3 | 0 | 0 | x
CC(C)CNC(=O)OCc1cn(Cc2cccc(F)c2)nn1 | x | x | -3 | x | x | x
Clc1ccc2[nH]cc(-c3nnnn3-c3ccccc3)c2c1 | -25 | -4 | -1 | 76* | -1 | 82*
CCOC(=O)N1CCC(NC(=O)C2CCCN(Cc3nc(-c4cccc(Cl)c4)oc3C)C2)CC1 (centres undefined) | -3 | 2 | -1 | 94* | 2 | 51*
O=C(Nc1cccnc1)OCc1ccccc1 | 0 | 10 | 5 | 0 | 0 | x
Cc1cc(C)c2sc(N(CCCN(C)C)C(=O)c3ccc(S(=O)(=O)N4CCCc5ccccc54)cc3)nc2c1 | 12 | 7 | -1 | 64* | 1 | -16
CCCCOCCCNC(=O)C[C@H]1C[C@@]2(C(=O)OC)C(=C[C@H](C(C)C)O[C@@H]2C2CC2)N(Cc2cccc3ccccc23)C1=O | x | x | -6 | x | x | x
COC(=O)[C@]12C[C@H](CC(=O)NCCC(C)C)C(=O)N(Cc3ccc4c(c3)OCO4)C1=C[C@H](COCc1ccccc1)O[C@@H]2C | x | x | -4 | x | x | x
Cc1ccc(/C=C2/SC(=S)N(c3ccc(S(=O)(=O)Nc4nccs4)cc3)C2=O)cc1 | -3 | 12 | -2 | 96* | 0 | 75*
CC(C)(C)c1nnc(NC(=O)Nc2ccc(Cl)cc2)s1 | -3 | 11 | 1 | 58* | 7 | 86*
CC(C)(C)CC(C)(C)NC(=O)Nc1cccc([N+](=O)[O-])c1 | 3 | -6 | -5 | 90* | 3 | 84*
O=C(c1ccc(F)cc1Cl)N1CCCC(c2nc(-c3cccs3)no2)C1 (centres undefined) | x | x | -2 | x | x | x
SMILES | ATG4B inh | MC4R antagonist | SMARCA2 act | MPTP inh | MC4R barr agon | MPTP counter | others
Cc1ccc([N+](=O)[O-])cc1NC(=O)C(Sc1ccccc1)c1ccccc1 (centres undefined) | 23 | 11 | -1 | 94* | -1 | 79*
COC(=O)[C@]12C[C@H](CC(=O)N3CCC(c4ccccc4)CC3)C(=O)N(Cc3ccc(Cl)cc3Cl)C1=C[C@H](COCc1ccccc1)O[C@@H]2C | x | x | -1 | x | x | x
CC1(C)CC(=O)C=C(c2ccccc2-c2ccc3c(c2)OCO3)C1=O | x | x | -4 | x | x | x
CCc1ccc(Nc2n[n+](-c3ccccc3)c(-c3c(Cl)cccc3Cl)s2)cc1 | 17 | 15 | -6 | 100* | 0 | 112*
Cc1ccc(-n2c(O)c(C=Nc3ccccc3-c3n[nH]c(=S)[nH]c3=O)c3ccccc3c2=O)cc1C | 19 | 14 | 0 | 0 | 3 | x
O=C(/C=C/c1cccc([N+](=O)[O-])c1)NCCSCc1c(Cl)cccc1Cl | 34 | 10 | -1 | -9 | -1 | x
Cc1ccccc1S(=O)(=O)N(C)C[C@@H]1OCc2cn(nn2)CCCC(=O)N([C@@H](C)CO)C[C@H]1C | x | x | -3 | x | x | x
O=C(NC1CCCCC1)C(c1cccnc1)N(C(=O)CCl)c1ccc(F)cc1 (centres undefined) | 5 | 5 | -4 | 2 | 8 | x
CCOC(=O)c1nc(C)nc(Sc2n[nH]c(-c3cc(C(F)(F)F)cc(C(F)(F)F)c3)n2)c1C | -7 | -6 | 0 | 65* | 0 | 72*
C=CCn1c(Cc2cccs2)nnc1SCC(=O)Nc1cccc2ccccc12 | x | x | -4 | x | x | x
CCc1ccc(Nc2n[n+](-c3ccccc3)c(-c3ccc(OCc4ccccc4)cc3)s2)cc1 | 1 | 10 | -3 | 2 | 1 | x
Cc1ccc(NC(=O)Nc2cccc([N+](=O)[O-])c2)cc1F | 17 | -5 | -7 | 105* | 0 | 70*
N#CC1=C(N)NC(SCC(=O)Nc2ccc(Br)cc2)=C(C#N)C12CCCCC2 | -8 | 11 | -3 | 89* | 0 | 89*
COC(=O)c1cc2c(c3c4cc(F)ccc4n(S(=O)(=O)c4ccccc4)c13)C(=O)N(Cc1ccccc1)C2 | x | x | 4 | x | x | x
O=C(NCC1CCN(C(=O)C(=O)c2cccs2)CC1)c1cccnc1 | x | x | -5 | x | x | x
O=C(CN1C2=NCCN2c2ccccc21)C12CC3CC(CC(C3)C1)C2 | -2 | -5 | 0 | 70* | -1 | -5 | MPTP swell DR=i;MPTP counter DR=>80
CC[n+]1c(/C=C2\Sc3ccccc3N2C)ccc2cccc(C)c21 | 16 | -23 | -10 | 106* | 0 | 100*
COc1cccc2[nH]c3c(N4CCc5ccccc5C4)ncnc3c12 | -6 | x | x | x | x | x
O=C(Nc1nnc(C(F)(F)F)s1)C1COc2ccccc2O1 (centres undefined) | -6 | 4 | -2 | 84* | 2 | 78*
O=S(=O)(NCC(Nc1ccc(Cl)cc1)c1ccccc1)c1ccccc1 (centres undefined) | 8 | 17 | -5 | 75* | 0 | 87*
O=[N+]([O-])c1cccc(-c2nc(-c3ccccc3)c(-c3cccs3)[nH]2)c1 | 5 | 7 | -3 | -12 | 0 | x
Cc1cccc(N2CCN(C(=O)CSCc3c(C)noc3C)CC2)c1C | 0 | 10 | x | 90* | 2 | 75*
C=CCN1[C@H](CC(C)C)COc2cc(N3CCCC3)ccc2S1(=O)=O | x | x | -2 | x | x | x
